Assay results taken from ChEMBL document CHEMBL4396880, “Development of Small-Molecules Targeting Receptor Activator of Nuclear Factor-κB Ligand (RANKL)-Receptor Activator of Nuclear Factor-κB (RANK) Protein-Protein Interaction by Structure-Based Virtual Screening and Hit Optimization” (J Med Chem, 2019).
pKd: −log10 of the molar value. The source made the active and inactive calls. The calls are words filed in the database; no cut-off is given here. Bridge positions count the residues as written; N and C are the ends. Peptide text beside a SMILES is read from it.

How the values were obtained:
[1] = biological target: T1, Tumor necrosis factor ligand superfamily member 11/11A (Mus musculus) (UniProt O35235+O35305); assay: Inhibition of RANKL-RANK protein-protein interaction in C57/BL6 mouse bone marrow macrophage assessed as suppression of M-CSF/mRANKL-induced osteoclastogenesis by measuring reduction in TRAP activity at 5 uM measured after 3 days by colorimetric assay relative to control
Outline: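 BMMs were incubated with the test compound at 5 μM, together with RANKL (50 ng/mL) and M-CSF (20 ng/mL), for 3 days. Osteoclastogenesis was then read out as tartrate-resistant acid phosphatase (TRAP) activity.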

[2] = biological target: T2, Tumor necrosis factor ligand superfamily member 11 (Mus musculus, UniProt O35235); assay: Binding affinity to mouse N-terminal His6-Trx-tagged RANKL ectodomain (157 to 316 residues) expressed in Escherichia coli BL21 (DE3) by isothermal titration calorimetric assay
T2 sequence (O35235 whole entry): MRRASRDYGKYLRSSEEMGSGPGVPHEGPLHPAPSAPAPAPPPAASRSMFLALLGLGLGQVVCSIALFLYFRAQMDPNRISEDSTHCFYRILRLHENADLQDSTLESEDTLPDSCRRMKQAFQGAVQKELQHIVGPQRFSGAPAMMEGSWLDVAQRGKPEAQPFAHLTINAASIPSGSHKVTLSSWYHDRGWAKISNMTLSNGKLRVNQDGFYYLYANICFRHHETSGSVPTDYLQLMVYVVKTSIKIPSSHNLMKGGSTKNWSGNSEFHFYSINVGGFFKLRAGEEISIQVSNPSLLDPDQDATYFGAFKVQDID

[3] = biological target: T3, Tumor necrosis factor ligand superfamily member 11 (Homo sapiens, UniProt O14788); assay: Binding affinity to human RANKL by surface plasmon resonance analysis
T3 sequence (O14788 whole entry): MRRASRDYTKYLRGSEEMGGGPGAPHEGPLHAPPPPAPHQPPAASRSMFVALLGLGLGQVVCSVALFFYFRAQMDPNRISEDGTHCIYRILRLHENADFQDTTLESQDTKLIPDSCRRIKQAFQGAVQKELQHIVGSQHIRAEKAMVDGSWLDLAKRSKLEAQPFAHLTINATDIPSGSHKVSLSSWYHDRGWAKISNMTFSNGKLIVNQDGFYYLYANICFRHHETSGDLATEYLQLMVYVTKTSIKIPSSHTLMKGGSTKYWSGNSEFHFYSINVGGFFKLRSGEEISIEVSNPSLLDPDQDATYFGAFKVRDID

[4] = biological target: T1, Tumor necrosis factor ligand superfamily member 11/11A (Mus musculus); assay: (§1) Inhibition of RANKL-RANK protein-protein interaction in C57/BL6 mouse bone marrow macrophage assessed as suppression of M-CSF/mRANKL-induced osteoclast differentiation by measuring decrease in multinucleated TRAP+ cells at 5 uM supplemented with fresh medium containing compounds every 2 days for 5 to 6 days by TRAP staining-based microscopic analysis; format: cell-based
Outline: (§2)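 Bone marrow macrophages were exposed to the test compound at the indicated concentrations for 5 days under M-CSF/RANKL stimulation. TRAP-positive multinucleated cells were then counted as the measure of osteoclast formation.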

[5] = biological target: T1, Tumor necrosis factor ligand superfamily member 11/11A (Mus musculus); assay: as §1, with “nuclei size of F-actin ring formation” for “multinucleated TRAP+ cells”, “rhodamine phalloidin/DAPI” for “TRAP”; format: protein assay
[6] = biological target: T1, Tumor necrosis factor ligand superfamily member 11/11A (Mus musculus); assay: as §1, with “cells” for “cells at 5 uM”; format: cell-based; outline: as §2
[7] = biological target: T1, Tumor necrosis factor ligand superfamily member 11/11A (Mus musculus); assay: as §1, with “nuclei number of F-actin ring formation” for “multinucleated TRAP+ cells”, “rhodamine phalloidin/DAPI” for “TRAP”; format: protein assay
[8] = Cytotoxicity against M-CSF-stimulated C57/BL6 mouse bone marrow macrophages assessed as cell viability at 10 uM measured after 2 days by MTT assay (reference value: 100%); format: cell-based; settings: M-CSF-stimulated bone marrow macrophages (BMDM), read-out: Activity

T1 sequence (O35305 31-625 partner limits assumed, one chain of several): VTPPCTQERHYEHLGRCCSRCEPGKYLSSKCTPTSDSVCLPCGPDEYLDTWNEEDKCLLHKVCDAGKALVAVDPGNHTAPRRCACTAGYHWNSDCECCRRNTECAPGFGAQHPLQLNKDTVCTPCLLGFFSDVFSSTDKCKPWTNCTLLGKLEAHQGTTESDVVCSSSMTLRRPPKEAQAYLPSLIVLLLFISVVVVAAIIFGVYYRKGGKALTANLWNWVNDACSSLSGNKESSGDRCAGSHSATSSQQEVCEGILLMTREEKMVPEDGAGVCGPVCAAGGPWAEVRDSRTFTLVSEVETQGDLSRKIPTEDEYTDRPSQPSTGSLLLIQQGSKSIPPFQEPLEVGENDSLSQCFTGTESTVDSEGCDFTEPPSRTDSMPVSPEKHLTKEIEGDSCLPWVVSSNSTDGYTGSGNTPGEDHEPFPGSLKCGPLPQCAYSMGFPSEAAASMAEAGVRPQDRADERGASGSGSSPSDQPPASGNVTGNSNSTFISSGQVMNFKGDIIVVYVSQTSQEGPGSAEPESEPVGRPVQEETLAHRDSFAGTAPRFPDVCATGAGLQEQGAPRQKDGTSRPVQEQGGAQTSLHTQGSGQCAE

Structure (SMILES)	inhibition [1]	other results
Cc1cccc(C)c1NCC(Cc1c[nH]c2ccccc12)NC(=O)CCc1ccccc1 (centres undefined)	23.1%	–
Cc1ccccc1NC(=O)C(Cc1c[nH]c2ccccc12)NC(=O)CCc1ccccc1 (centres undefined)	74.2%	–
CC[C@H](C)[C@H](NC(=O)[C@H](CC(C)C)NC(=O)[C@H](Cc1ccc(O)cc1)NC(=O)[C@@H]1CSSC[C@H](NC(=O)[C@@H](N)Cc2ccc(O)cc2)C(=O)N[C@@H](CCC(=O)O)C(=O)N[C@@H]([C@@H](C)CC)C(=O)N[C@@H](CCC(=O)O)C(=O)N[C@@H](Cc2ccccc2)C(=O)N1)C(=O)N[C@@H](CCCNC(=N)N)C(=O)O (H-YCEIEFCYLIR-OH; disulfide 2-7)	–	pKd [2]: 3.55; pKd [3]: 3.55
N=C(N)NCCC[C@H](NC(=O)[C@H](CCCNC(=N)N)NC(=O)[C@H](Cc1ccc(O)cc1)NC(=O)[C@@H]1CSSC[C@H](NC(=O)[C@@H](N)Cc2ccc(O)cc2)C(=O)N[C@@H](Cc2c[nH]c3ccccc23)C(=O)N[C@@H](CC(N)=O)C(=O)N[C@@H](CO)C(=O)N[C@@H](CC(=O)O)C(=O)N[C@@H](CS)C(=O)N[C@@H](CCC(=O)O)C(=O)N[C@@H](CS)C(=O)N1)C(=O)O (H-YCWNSDCECCYRR-OH; disulfide 2-10)	–	pKd [2]: 4.76; pKd [3]: 4.76
Cc1cccc(C)c1NC(=O)C(Cc1c[nH]c2cc(F)ccc12)NC(=O)CCc1ccccc1 (racemic)	89.4%	inhibition [4]: 100%; inhibition [5]: Dose-dependent effect; inhibition [6]: Dose-dependent effect; inhibition [7]: Dose-dependent effect; pKd [3]: 5.46; viability at 48 h, 10 µM [8]: 103%
Cc1cccc(C)c1NC(=O)C(Cc1c[nH]c2ccccc12)NC(=O)CCc1ccc(Cl)cc1 (racemic)	89%	inhibition [4]: 100%; inhibition [5]: Dose-dependent effect; inhibition [6]: Dose-dependent effect; inhibition [7]: Dose-dependent effect; pKd [3]: 5.51; viability at 48 h, 10 µM [8]: 102%
Cc1cccc(C)c1NC(=O)C(Cc1c[nH]c2ccccc12)NC(=O)CCc1ccccc1 (racemic) [listing 1 of 2 here]	–	pKd [3]: 5.57; viability at 48 h, 10 µM [8]: 110%
CN(C)c1ccc(NC(=O)C(Cc2c[nH]c3ccccc23)NC(=O)CCc2ccccc2)cc1 (racemic)	70.6%	–
COc1ccc(CCC(=O)NC(Cc2c[nH]c3ccccc23)C(=O)Nc2c(C)cccc2C)cc1 (racemic)	16.9%	–
COc1ccc(NC(=O)C(Cc2c[nH]c3ccccc23)NC(=O)CCc2ccccc2)cc1 (racemic)	59%	–
COc1ccc2[nH]cc(CC(NC(=O)CCc3ccccc3)C(=O)Nc3c(C)cccc3C)c2c1 (racemic)	84.4%	–
COc1cccc(CCC(=O)NC(Cc2c[nH]c3ccccc23)C(=O)Nc2c(C)cccc2C)c1 (racemic)	41.7%	–
CS(=O)(=O)c1ccc(NC(=O)C(Cc2c[nH]c3ccccc23)NC(=O)CCc2ccccc2)cc1 (racemic)	69.9%	–
Cc1ccc(NC(=O)C(Cc2c[nH]c3ccccc23)NC(=O)CCc2ccccc2)cc1 (racemic)	69.9%	–
Cc1cccc(C)c1NC(=O)C(Cc1c[nH]c2ccc(F)cc12)NC(=O)CCc1ccccc1 (racemic)	83.9%	–
Cc1cccc(C)c1NC(=O)C(Cc1c[nH]c2ccccc12)NC(=O)CCC1CC1 (racemic)	57.4%	–
Cc1cccc(C)c1NC(=O)C(Cc1c[nH]c2ccccc12)NC(=O)CCC1CCCC1 (racemic)	14%	–
Cc1cccc(C)c1NC(=O)C(Cc1c[nH]c2ccccc12)NC(=O)CCC1CCCCC1 (racemic)	35.4%	–
Cc1cccc(C)c1NC(=O)C(Cc1c[nH]c2ccccc12)NC(=O)CCCCc1ccccc1 (racemic)	82%	–
Cc1cccc(C)c1NC(=O)C(Cc1c[nH]c2ccccc12)NC(=O)CCCc1ccccc1 (racemic)	79.3%	–

Structure (SMILES)	inhibition [1]	other results
Cc1cccc(C)c1NC(=O)C(Cc1c[nH]c2ccccc12)NC(=O)CCc1ccc(F)cc1 (racemic)	33.6%	–
Cc1cccc(C)c1NC(=O)C(Cc1c[nH]c2ccccc12)NC(=O)CCc1cccc(Cl)c1 (racemic)	69.5%	–
Cc1cccc(C)c1NC(=O)C(Cc1c[nH]c2ccccc12)NC(=O)CCc1cccc(F)c1 (racemic)	56.8%	–
Cc1cccc(C)c1NC(=O)C(Cc1c[nH]c2ccccc12)NC(=O)CCc1ccccc1 (racemic) [listing 2 of 2 here]	90.3%	inhibition [4]: 100%; inhibition [5]: Dose-dependent effect; inhibition [6]: Dose-dependent effect; inhibition [7]: Dose-dependent effect
Cc1cccc(C)c1NC(=O)C(Cc1c[nH]c2ccccc12)NC(=O)CCc1cccnc1 (racemic)	66.5%	–
Cc1cccc(C)c1NC(=O)C(Cc1c[nH]c2ccccc12)NC(=O)CCc1cccs1 (racemic)	65.4%	–
Cc1cccc(C)c1NC(=O)C(Cc1c[nH]c2ccccc12)NC(=O)CCc1ccncc1 (racemic)	41.4%	–
Cc1cccc(C)c1NC(=O)C(Cc1c[nH]c2ccccc12)NC(=O)CCc1ccsc1 (racemic)	52.2%	–
Cc1cccc(C)c1NC(=O)C(Cc1c[nH]c2ccccc12)NC(=O)CCc1nccs1 (racemic)	86.3%	–
Cc1cccc(C)c1NC(=O)C(Cc1c[nH]c2ccccc12)NC(=O)Cc1ccccc1 (racemic)	52.1%	–
Cc1cccc(C)c1NC(=O)C(Cc1c[nH]c2ccccc12)NCCCCCc1ccccc1 (racemic)	87.2%	–
Cc1cccc(C)c1NC(=O)C(Cc1c[nH]c2ccccc12)NCCCCc1ccccc1 (racemic)	83.3%	–
Cc1cccc(C)c1NC(=O)C(Cc1c[nH]c2ccccc12)NCCc1ccccc1 (racemic)	76.5%	–
O=C(CCc1ccccc1)NC(Cc1c[nH]c2ccccc12)C(=O)Nc1ccc(C(F)(F)F)cc1 (racemic)	72%	–
O=C(CCc1ccccc1)NC(Cc1c[nH]c2ccccc12)C(=O)Nc1ccc(F)cc1 (racemic)	70.3%	–
O=C(CCc1ccccc1)NC(Cc1c[nH]c2ccccc12)C(=O)Nc1ccc(N2CCOCC2)cc1 (racemic)	64.8%	–
O=C(CCc1ccccc1)NC(Cc1c[nH]c2ccccc12)C(=O)Nc1ccccc1 (racemic)	55.3%	–
O=C(CCc1ccccc1)NC(Cc1c[nH]c2ccccc12)C(=O)Nc1ccccc1F (racemic)	74%	–
Cc1cccc(C)c1NC(=O)C(Cc1c[nH]c2ccccc12)NC(=O)CCc1ccccc1 (single isomer, unassigned; (+))	Active	–
Cc1cccc(C)c1NC(=O)C(Cc1c[nH]c2ccccc12)NC(=O)CCc1ccccc1 (single isomer, unassigned; (-))	Active	–
